Measured values from the RNAGym collection of RNA variant scans (doi:10.1126/science.aae0568).
This sample holds only a part of the variants without activity.

B1: tRNA (parent)
chain: GUUCCGUUGGCGUAAUGGUAACGCGUCUCCCUCCUAAGGAGAAGACUGCGGGUUCGAGUCCCGUACGGAACG

Variants of: B1
Test: yeast fitness relative to wild type (ratio to wild type); higher = fitter; tRNA-Arg(CCU), competitive growth, 37 C, YPD
In short: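 For this measurement, the tRNA-Arg(CCU) gene was varied by chemical synthesis at a 3% per-site mutation rate across 69 sites, and each variant was placed at the native genomic locus in Saccharomyces cerevisiae. The pooled strains went through a 24-hour competition in YPD at 37°C in six parallel replicates, with amplicons from start and end populations read by 100-nucleotide paired-end sequencing. Darwinian fitness relative to wild type followed from the change in each genotype's frequency. Genotypes needed ≥ 100 starting reads, and estimates < 0.5 were set to 0.5.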

Q: Which yeast fitness does the source give for GUUUCGUUGGCGUAAUGGUAACGCGUCUCCCUCCUAAGGAGAAGACGGCGGGUUCGAGUCCCGUACGGAACG here?
A: The yeast fitness was 0.616.

Q: For GUUUCGUUGGCGUAAUGGUAACGCGUCUCCCUCCUAAGGAGAAGACUGCGGGCUCGAGUCCCGUACGGAACG, which yeast fitness is on record?
A: The yeast fitness was 0.869.

Q: For GUUUCGUUGGCGUAAUGGUAACGCGUCUCCCUCCUAAGGAGAAGACUGCGGGUACGAGUCCCGUACGGAACG, which yeast fitness is on record?
A: The yeast fitness was 0.627.

Q: With GUUUCGUUGGCGUAAUGGUAACGCGUCUCCCUCCUAAGGAGAAGACUGCGGGUCCGAGUCCUGUACGGAACG as the variant, how does the yeast fitness read?
A: The yeast fitness was 0.578.

Q: For GUUUCGUUGGCGUAAUGGUAACGCGUCUCCCUCCUAAGGAGAAGACUGCGGGUUCGAGCCCCGUACGGAACG, which yeast fitness is on record?
A: Its yeast fitness is 0.853.

Q: For GUUUCGUUGGCGUAAUGGUAACGCGUCUCCCUCCUAAGGAGAAGACUGCGGGUUCGAGCCCCGUACGGCACG, which yeast fitness is on record?
A: The yeast fitness was 0.772.

Q: Which yeast fitness does the source give for GUUUCGUUGGCGUAAUGGUAACGCGUCUCCCUCCUAAGGAGAAGACUGCGGGUUCGAGUCCCGAACGGAUCG here?
A: The yeast fitness was 0.66.

Q: Which yeast fitness does the source give for GUUCAGUUGGCGUAAUGGUAACGCGUCUCCCUCCUAAGGAGAAGACUGCGGGUUCGAGUCCCGUACGGAACG here?
A: Its yeast fitness is 0.995.

Q: For GUUCAGUUGGCGUCAUGGUAACGCGUCUCCCUCCUAAGGAGAAGACUGCGGGUUCGAGUCCCGUACGGAACG, which yeast fitness is on record?
A: Its yeast fitness is 0.603.

Q: Which yeast fitness does the source give for GUUCAGUUGGCGUCGUGGUAACGCGUCUCCCUCCUAAGGAGAAGACUGAGGGUUCGAGUCCCGUACGGAACG here?
A: Its yeast fitness is 0.572.

Q: With GUUCAGUUGGCGUCGUGGUAACGCGUCUCCCUCCUAAGGAGAAGACUGCGGGUUCGACUUCCGUAGGGAACG as the variant, how does the yeast fitness read?
A: Its yeast fitness is at most 0.5.

Q: With GUUCAGUUGGCGUCAUGGUAACGCGUCUCCCUCCUGAGCAGAAGAAUGCGGGUUCGAGUCCCGUCCGGAACG as the variant, how does the yeast fitness read?
A: Its yeast fitness is at most 0.5.

Q: For GUUCAGUUGGCGUCAUGGUAACGCGUCUACCUCCUAAGGACAAGACUGCGGGUUCGAGUCCCGUACGGAACG, which yeast fitness is on record?
A: The yeast fitness was 0.683.

Q: For GUUCAGUUGGCGUCAUGGUAACAGGUCUCCCUCCUUAGGAGAAGACUGCGGGUUCGAGUCCCAUACGAAACG, which yeast fitness is on record?
A: The yeast fitness was 0.579.

Q: Which yeast fitness does the source give for GUUCAGUUGGCGUCAUGGUAACGCGUCUCCCUCCUAAGGAGAAGACUGCGGGUUCGAGUCCCGUACGAAACG here?
A: Its yeast fitness is at most 0.5.

Q: Which yeast fitness does the source give for GUUCAGUUGGCGUGAUGGUUACGCGUCUCCCUCCUACGGAGAAGACUGAGGGUUCGAGUCCCGUAAGGAACG here?
A: Its yeast fitness is at most 0.5.

Q: With GUUCAGUUGGCGUGAUGGUAACGCGUCUCCCUCCUAAGGGAAAGUCUGCGGGCUCGCGUCCCGUACGGAACG as the variant, how does the yeast fitness read?
A: The yeast fitness was at most 0.5.

Q: For GUUCAGUUGGCGUGAUGGUAACGCGUCUCCCUCCUAAGGAGAUGACUGCGGGUUCGAGUCCCGUACGGAACG, which yeast fitness is on record?
A: The yeast fitness was at most 0.5.

Q: With GUUCAGUUGGCGUGAUGGUAAGGCGUUUCCCUCCUAUGGAGAAGACUGCGGGUUCGAGUCCCGUACGGAACG as the variant, how does the yeast fitness read?
A: Its yeast fitness is at most 0.5.

Q: For GUUCAGUUGGCGUGAUGGUAAGGCGUCUCCCUCCUAAGGAGAAGACUGCGGGUUCGAGUCCGGUACGGAACG, which yeast fitness is on record?
A: Its yeast fitness is at most 0.5.

Q: With GUUCAGUUGGCGUGAUGGUAACGAGUCUCCCUCCUAAGGAGAAGACUGCGGGUUCGAGUCCCGUACGGAACG as the variant, how does the yeast fitness read?
A: The yeast fitness was 0.565.

Q: Which yeast fitness does the source give for GUUCAGUUGGCGUGAUGGUAACGAGUCUCCCUCCUAAGGAGAGGACUGCGGGUUCGAGUCCCUUACGGAACG here?
A: The yeast fitness was at most 0.5.

Q: Which yeast fitness does the source give for GUUCAGUUGGCGUGAUGGUAACGAGUCUCCCUCCUAAGGAGAAGACUGCGGGUUCGAGUCCCAUACGGUACG here?
A: Its yeast fitness is at most 0.5.

Q: For GUUCAGUUGGCGUGAUGGUAACGCGUCUCCCUCCUAAGGAGAAGACUGCGGGUUCGAGUGCCGUACGGAACG, which yeast fitness is on record?
A: Its yeast fitness is at most 0.5.

Q: For GUUCAGUUGGCGUGAUCGUAACGCGUCUACCUGUUUAGGAGAAGACUGCGGGUUCGAGUCCCGUACGGAACG, which yeast fitness is on record?
A: Its yeast fitness is 0.648.

Q: With GUUCAGUUGGCGUUAUGGUACCGCGUCUCCCUCCUAAGGAGACGACUGCGGGUUCGAGUCCCGUACGGAACG as the variant, how does the yeast fitness read?
A: The yeast fitness was 0.595.

Q: Which yeast fitness does the source give for GUUCAGUUGGCGUUAUGGUAACGCGUCUCCCUCCUAAGGAGAAGACUGCGGAUUCGAGUCCCGUACGGAACG here?
A: Its yeast fitness is 0.603.

Q: Which yeast fitness does the source give for GUUCAGUUGGCGUACUGGUAACGCGUCUCCCUCCUAAGGAGAAGACUGCGGGUUCGAGUCCCGUACGGUACG here?
A: The yeast fitness was 0.552.

Q: Which yeast fitness does the source give for GUUCAGUUGGCGUACUGGUAACGCGUCUCACUCCUAAGGAGUAGACUGCGGGUUUGAGUCCCGUAAGGAACG here?
A: The yeast fitness was at most 0.5.

Q: With GUUCAGUUGGCGUACUGGUAACGCGUCUCCCUCCUAAGGAGAAGACUGCGGGUUCGAGUCCUGUACGGAACG as the variant, how does the yeast fitness read?
A: The yeast fitness was at most 0.5.

Q: Which yeast fitness does the source give for GUUCAGUUGGCGUACUGGUAACGCGUCUCCCUCCUAAGGAGAAGACUGCGGGUUCGAGUCCCGUAUGGAACG here?
A: The yeast fitness was at most 0.5.

Q: Which yeast fitness does the source give for GUUCAGUUGGCGUACUGGUAACGCGUCUCCCUCCUAAGGAGAAGACUGCGGGUUCGAGUCCCGUACUGAACG here?
A: Its yeast fitness is 0.526.

Q: Which yeast fitness does the source give for GUUCAGUUGGCGUACAGGUAACGCGUCUCCGUCUUAAGGAGAAGACUGCGGGUUCGAGUCCCGUACGGUACG here?
A: The yeast fitness was at most 0.5.

Q: For GUUCAGUUGGCGUAGUGGUAACGCGUCUCCCUCCUAAGGAGAAGACUGCGGGUUCGAGUCCCGUACGGAACG, which yeast fitness is on record?
A: The yeast fitness was 0.779.

Q: Which yeast fitness does the source give for GUUCAGUUGGCGUAGUGGUAACGGGUCUUCCUCGCAAGGAGAAGAGUGCGGGUUCGAGUCCCGUACGGAACG here?
A: The yeast fitness was 0.527.

Q: Which yeast fitness does the source give for GUUCAGUUGGCGUAGUGGUAACGCGUCUCCCUACUAAGGAGAAGACUGCGGGUUCGAGUCCCGUACGGAACG here?
A: The yeast fitness was at most 0.5.

Q: For GUUCAGUUGGCGUAGUGGUAACGCGUCUCCCUACUAAGGAGAAGACUGCGGGUUCGAGUCUCGUACGGAACG, which yeast fitness is on record?
A: The yeast fitness was 0.531.

Q: With GUUCAGUUGGCGUAGUGGUAACGCGUCUCCCUUCUAAGGAGAACACUGCGGGUUCGAGUCCCGUACGGAACG as the variant, how does the yeast fitness read?
A: The yeast fitness was at most 0.5.
